Values after ≈ are worked out from the molar mass of the structure shown.
Key:
Escherichia coli [1] = experiment: Antibacterial activity against Escherichia coli J53 by Etest method; type: functional
Escherichia coli [2] = experiment: Antibacterial activity against Escherichia coli TOP10 by Etest method; type: functional
Escherichia coli [3] = experiment: Antibacterial activity against Escherichia coli NF-NDM-1 by Etest method; type: functional
Klebsiella pneumoniae [4] = experiment: Antibacterial activity against Klebsiella pneumoniae 05-560 by Etest method; type: functional
Klebsiella pneumoniae [5] = experiment: Ratio of Kcat to Km for Klebsiella pneumoniae 05-560 beta-lactamase IMP1
Escherichia coli [6] = experiment: Antibacterial activity against Escherichia coli TOP10 harboring beta-lactamase NDM-1 by Etest method; type: functional
Procedure, shortened: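 Fragments from BamHI, EcoRI or HindIII digests of K. pneumoniae 05-506 DNA were cloned into vector pK18 and electroporated into E. coli TOP10. Transformants were selected on LB agar with X-gal (30 μg/ml), ceftazidime (6 μg/ml) and kanamycin (25 μg/ml). Susceptibility read by Etest.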

Escherichia coli [7] = experiment: Antibacterial activity against Escherichia coli J53 harboring beta-lactamase NDM-1 by Etest method; type: functional
Procedure, shortened: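 Transconjugant of E. coli J53 recipient, mated with donor on blood agar without selection for 18 h. Selected on MacConkey agar with sodium azide (100 μg/ml) plus ceftazidime (8 μg/ml). Transfer confirmed by indole test and PCR for the MBL gene. Susceptibility read by Etest.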

Klebsiella pneumoniae [8] = experiment: Activity of Klebsiella pneumoniae 05-560 beta-lactamase IMP1 by spectrophotometry
[9] = tested on: CC(=O)OCC1=C(C(=O)O)N2C(=O)[C@@H](NC(=O)Cc3cccs3)[C@H]2SC1; experiment: (§1) Activity of Klebsiella pneumoniae 05-560 beta-lactamase VIM2 by spectrophotometry
[10] = tested on: CO[C@@]1(NC(=O)Cc2cccs2)C(=O)N2C(C(=O)O)=C(COC(N)=O)CS[C@@H]21; experiment: as §1
[11] = tested on: CO/N=C(\C(=O)N[C@@H]1C(=O)N2C(C(=O)O)=C(COC(C)=O)CS[C@H]12)c1csc(N)n1; experiment: as §1
[12] = tested on: CCN1CCN(C(=O)N[C@@H](C(=O)N[C@@H]2C(=O)N3[C@@H]2SC(C)(C)[C@@H]3C(=O)O)c2ccccc2)C(=O)C1=O; experiment: as §1
[13] = tested on: CC1(C)S[C@@H]2[C@H](NC(=O)Cc3ccccc3)C(=O)N2[C@H]1C(=O)O; experiment: as §1
[14] = tested on: CC(C)(O/N=C(\C(=O)N[C@@H]1C(=O)N2C(C(=O)[O-])=C(C[n+]3ccccc3)CS[C@H]12)c1csc(N)n1)C(=O)O; experiment: as §1
[15] = tested on: CC(=O)OCC1=C(C(=O)O)N2C(=O)[C@@H](NC(=O)Cc3cccs3)[C@H]2SC1; experiment: (§2) Ratio of Kcat to Km for Klebsiella pneumoniae 05-560 beta-lactamase VIM2
[16] = tested on: CO/N=C(\C(=O)N[C@@H]1C(=O)N2C(C(=O)O)=C(COC(C)=O)CS[C@H]12)c1csc(N)n1; experiment: as §2
[17] = tested on: CCN1CCN(C(=O)N[C@@H](C(=O)N[C@@H]2C(=O)N3[C@@H]2SC(C)(C)[C@@H]3C(=O)O)c2ccccc2)C(=O)C1=O; experiment: as §2
[18] = tested on: CC1(C)S[C@@H]2[C@H](NC(=O)Cc3ccccc3)C(=O)N2[C@H]1C(=O)O; experiment: as §2
[19] = tested on: CC(C)(O/N=C(\C(=O)N[C@@H]1C(=O)N2C(C(=O)[O-])=C(C[n+]3ccccc3)CS[C@H]12)c1csc(N)n1)C(=O)O; experiment: as §2
[20] = substrate: CO/N=C(\C(=O)N[C@@H]1C(=O)N2C(C(=O)O)=C(COC(C)=O)CS[C@H]12)c1csc(N)n1; experiment: (§3) Activity of Klebsiella pneumoniae 05-560 beta-lactamase NDM-1 by spectrophotometry
Procedure, shortened: (§4)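 NDM-1 was expressed as a His-trx fusion. The cleared lysate (12,000 rpm, 30 min, 4°C) was bound to Ni-NTA agarose and eluted with 300 mM imidazole. The tag was cut off with TEV protease, and the protein was finished by GS320 gel filtration.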

[21] = substrate: CC(C)(O/N=C(\C(=O)N[C@@H]1C(=O)N2C(C(=O)[O-])=C(C[n+]3ccccc3)CS[C@H]12)c1csc(N)n1)C(=O)O; experiment: as §3; procedure, shortened: as §4
[22] = substrate: C[C@@H](O)[C@H]1C(=O)N2C(C(=O)O)=C(SCCNC=N)C[C@H]12; experiment: as §3; procedure, shortened: as §4
[23] = substrate: CC(=O)OCC1=C(C(=O)O)N2C(=O)[C@@H](NC(=O)Cc3cccs3)[C@H]2SC1; experiment: as §3; procedure, shortened: as §4
[24] = substrate: CO[C@@]1(NC(=O)Cc2cccs2)C(=O)N2C(C(=O)O)=C(COC(N)=O)CS[C@@H]21; experiment: as §3; procedure, shortened: as §4
[25] = substrate: CC1(C)S[C@@H]2[C@H](NC(=O)Cc3ccccc3)C(=O)N2[C@H]1C(=O)O; experiment: as §3; procedure, shortened: as §4
[26] = substrate: CC1(C)S[C@@H]2[C@H](NC(=O)[C@H](N)c3ccccc3)C(=O)N2[C@H]1C(=O)O; experiment: as §3; procedure, shortened: as §4
[27] = substrate: CCN1CCN(C(=O)N[C@@H](C(=O)N[C@@H]2C(=O)N3[C@@H]2SC(C)(C)[C@@H]3C(=O)O)c2ccccc2)C(=O)C1=O; experiment: as §3; procedure, shortened: as §4
[28] = substrate: CO/N=C(\C(=O)N[C@@H]1C(=O)N2C(C(=O)[O-])=C(C[N+]3(C)CCCC3)CS[C@H]12)c1csc(N)n1; experiment: as §3; procedure, shortened: as §4
[29] = substrate: CO/N=C(\C(=O)N[C@@H]1C(=O)N2C(C(=O)O)=C(COC(C)=O)CS[C@H]12)c1csc(N)n1; experiment: (§5) Ratio of Kcat to Km for Klebsiella pneumoniae 05-560 beta-lactamase NDM-1; procedure, shortened: as §4
[30] = substrate: CC(C)(O/N=C(\C(=O)N[C@@H]1C(=O)N2C(C(=O)[O-])=C(C[n+]3ccccc3)CS[C@H]12)c1csc(N)n1)C(=O)O; experiment: as §5; procedure, shortened: as §4
[31] = substrate: C[C@@H](O)[C@H]1C(=O)N2C(C(=O)O)=C(SCCNC=N)C[C@H]12; experiment: as §5; procedure, shortened: as §4
[32] = substrate: CC(=O)OCC1=C(C(=O)O)N2C(=O)[C@@H](NC(=O)Cc3cccs3)[C@H]2SC1; experiment: as §5; procedure, shortened: as §4
[33] = substrate: CO[C@@]1(NC(=O)Cc2cccs2)C(=O)N2C(C(=O)O)=C(COC(N)=O)CS[C@@H]21; experiment: as §5; procedure, shortened: as §4
[34] = substrate: CC1(C)S[C@@H]2[C@H](NC(=O)Cc3ccccc3)C(=O)N2[C@H]1C(=O)O; experiment: as §5; procedure, shortened: as §4
[35] = substrate: CC1(C)S[C@@H]2[C@H](NC(=O)[C@H](N)c3ccccc3)C(=O)N2[C@H]1C(=O)O; experiment: as §5; procedure, shortened: as §4
[36] = substrate: CCN1CCN(C(=O)N[C@@H](C(=O)N[C@@H]2C(=O)N3[C@@H]2SC(C)(C)[C@@H]3C(=O)O)c2ccccc2)C(=O)C1=O; experiment: as §5; procedure, shortened: as §4
[37] = substrate: CO/N=C(\C(=O)N[C@@H]1C(=O)N2C(C(=O)[O-])=C(C[N+]3(C)CCCC3)CS[C@H]12)c1csc(N)n1; experiment: as §5; procedure, shortened: as §4

## CO[C@@]1(NC(=O)Cc2cccs2)C(=O)N2C(C(=O)O)=C(COC(N)=O)CS[C@@H]21 [CEFOXITIN]
Escherichia coli [1]
  MIC: 2 µg/mL (≈ 4.68 µM)
Escherichia coli [2]
  MIC: 4 µg/mL (≈ 9.36 µM)
Escherichia coli [3]
  MIC: > 256 µg/mL
Klebsiella pneumoniae [4]
  MIC: > 256 µg/mL
Klebsiella pneumoniae [5]
  kcat/Km: 2e+06 M⁻¹ s⁻¹
Escherichia coli [6]
  MIC: > 256 µg/mL
Escherichia coli [7]
  MIC: > 256 µg/mL

## CC(C)(O/N=C(\C(=O)N[C@@H]1C(=O)N2C(C(=O)[O-])=C(C[n+]3ccccc3)CS[C@H]12)c1csc(N)n1)C(=O)O [CEFTAZIDIME]
Escherichia coli [1]
  MIC: 0.125 µg/mL (≈ 0.229 µM)
Escherichia coli [2]
  MIC: 1 µg/mL (≈ 1.83 µM)
Escherichia coli [3]
  MIC: > 256 µg/mL
Klebsiella pneumoniae [4]
  MIC: > 256 µg/mL
Klebsiella pneumoniae [8]
  Km: 44 µM
  kcat: 8 s⁻¹
Klebsiella pneumoniae [5]
  kcat/Km: 180000 M⁻¹ s⁻¹
Escherichia coli [6]
  MIC: > 256 µg/mL
Escherichia coli [7]
  MIC: > 256 µg/mL

## CO/N=C(\C(=O)N[C@@H]1C(=O)N2C(C(=O)O)=C(COC(C)=O)CS[C@H]12)c1csc(N)n1 [CEFOTAXIME]
Escherichia coli [1]
  MIC: 0.064 µg/mL (≈ 0.141 µM)
Escherichia coli [2]
  MIC: 0.125 µg/mL (≈ 0.274 µM)
Escherichia coli [3]
  MIC: > 256 µg/mL
Klebsiella pneumoniae [4]
  MIC: > 256 µg/mL
Klebsiella pneumoniae [8]
  Km: 4 µM
  kcat: 1.3 s⁻¹
Klebsiella pneumoniae [5]
  kcat/Km: 350000 M⁻¹ s⁻¹
Escherichia coli [6]
  MIC: > 256 µg/mL
Escherichia coli [7]
  MIC: > 256 µg/mL

## COLISTIN
Escherichia coli [1]
  MIC: 0.25 µg/mL
Escherichia coli [2]
  MIC: 0.38 µg/mL
Escherichia coli [3]
  MIC: 0.25 µg/mL
Klebsiella pneumoniae [4]
  MIC: 0.75 µg/mL
Escherichia coli [6]
  MIC: 0.38 µg/mL
Escherichia coli [7]
  MIC: 0.25 µg/mL

## C[C@H]1[C@H](NC(=O)/C(=N\OC(C)(C)C(=O)O)c2csc(N)n2)C(=O)N1S(=O)(=O)O [AZTREONAM]
Escherichia coli [3]
  MIC: 24 µg/mL (≈ 55.1 µM)
Klebsiella pneumoniae [4]
  MIC: > 256 µg/mL
Klebsiella pneumoniae [8]
  Km: > 1000 µM
  kcat: > 0.01 s⁻¹
Klebsiella pneumoniae [5]
  kcat/Km: < 100 M⁻¹ s⁻¹
Escherichia coli [6]
  MIC: 0.25 µg/mL (≈ 0.574 µM)
Escherichia coli [7]
  MIC: 24 µg/mL (≈ 55.1 µM)

## Metallo-beta-lactamase VIM-2 (Klebsiella pneumoniae) (from UniProt Q3Y6Q3)
[9]
  Km: 44 µM
  kcat: 57 s⁻¹
[10]
  Km: 24 µM
  kcat: 3 s⁻¹
[11]
  Km: 32 µM
[12]
  Km: 72 µM
  kcat: 33 s⁻¹
[13]
  Km: 49 µM
  kcat: 56 s⁻¹
[14]
  Km: 98 µM
  kcat: 89 s⁻¹
[15]
  kcat/Km: 1.28e+06 M⁻¹ s⁻¹
[16]
  kcat/Km: 860000 M⁻¹ s⁻¹
[17]
  kcat/Km: 450000 M⁻¹ s⁻¹
[18]
  kcat/Km: 1.14e+06 M⁻¹ s⁻¹
[19]
  kcat/Km: 900000 M⁻¹ s⁻¹

## C[C@@H](O)[C@H]1C(=O)N2C(C(=O)O)=C(SCCNC=N)C[C@H]12 [IMIPENEM ANHYDROUS]
Escherichia coli [2]
  MIC: 0.094 µg/mL (≈ 0.314 µM)
Escherichia coli [3]
  MIC: > 32 µg/mL
Klebsiella pneumoniae [4]
  MIC: > 256 µg/mL
Klebsiella pneumoniae [8]
  Km: 39 µM
  kcat: 46 s⁻¹
Klebsiella pneumoniae [5]
  kcat/Km: 1.2e+06 M⁻¹ s⁻¹
Escherichia coli [6]
  MIC: 12 µg/mL (≈ 40.1 µM)
Escherichia coli [7]
  MIC: 16 µg/mL (≈ 53.4 µM)

## CC(=O)OCC1=C(C(=O)O)N2C(=O)[C@@H](NC(=O)Cc3cccs3)[C@H]2SC1 [CEPHALOTHIN]
Escherichia coli [1]
  MIC: 4 µg/mL (≈ 10.1 µM)
Escherichia coli [2]
  MIC: 8 µg/mL (≈ 20.2 µM)
Escherichia coli [3]
  MIC: > 256 µg/mL
Klebsiella pneumoniae [4]
  MIC: > 256 µg/mL
Klebsiella pneumoniae [8]
  Km: 21 µM
  kcat: 48 s⁻¹
Klebsiella pneumoniae [5]
  kcat/Km: 2.4e+06 M⁻¹ s⁻¹
Escherichia coli [6]
  MIC: > 256 µg/mL
Escherichia coli [7]
  MIC: > 256 µg/mL

B1: Metallo-beta-lactamase type 2 (Klebsiella pneumoniae), C7C422 (protein)
chain: MELPNIMHPVAKLSTALAAALMLSGCMPGEIRPTIGQQMETGDQRFGDLVFRQLAPNVWQHTSYLDMPGFGAVASNGLIVRDGGRVLVVDTAWTDDQTAQILNWIKQEINLPVALAVVTHAHQDKMGGMDALHAAGIATYANALSNQLAPQEGMVAAQHSLTFAANGWVEPATAPNFGPLKVFYPGPGHTSDNITVGIDGTDIAFGGCLIKDSKAKSLGNLGDADTEHYAASARAFGAAFPKASMIVMSHSAPDSRAAITHTARMADKLR
[20]
  Km: 10 µM
  kcat: 6 s⁻¹
[21]
  Km: 181 µM
  kcat: 5 s⁻¹
[22]
  Km: 94 µM
  kcat: 20 s⁻¹
[23]
  Km: 10 µM
  kcat: 4 s⁻¹
[24]
  kcat: 1 s⁻¹
[25]
  Km: 16 µM
  kcat: 11 s⁻¹
[26]
  Km: 22 µM
  kcat: 15 s⁻¹
[27]
  kcat: 14 s⁻¹
[28]
  Km: 77 µM
  kcat: 13 s⁻¹
[29]
  kcat/Km: 580000 M⁻¹ s⁻¹
[30]
  kcat/Km: 30000 M⁻¹ s⁻¹
[31]
  kcat/Km: 210000 M⁻¹ s⁻¹
[32]
  kcat/Km: 400000 M⁻¹ s⁻¹
[33]
  kcat/Km: 20000 M⁻¹ s⁻¹
[34]
  kcat/Km: 680000 M⁻¹ s⁻¹
[35]
  kcat/Km: 660000 M⁻¹ s⁻¹
[36]
  kcat/Km: 1.17e+06 M⁻¹ s⁻¹
[37]
  kcat/Km: 170000 M⁻¹ s⁻¹

— ChEMBL document CHEMBL1649278, “Characterization of a new metallo-beta-lactamase gene, bla(NDM-1), and a novel erythromycin esterase gene carried on a unique genetic structure in Klebsiella pneumoniae sequence type 14 from India” (2009)
